The record followed here is ChEMBL document CHEMBL5257020, “Discovery of a 9-mer Cationic Peptide (LTX-315) as a Potential First in Class Oncolytic Peptide” (J Med Chem, 2016).

The structures appear in SMILES notation. Where a SMILES comes first, the peptide text is derived from it. [ ]: non-standard residue; d: D form. ξ: configuration not given here. ξAla(9-anthryl) = NC(Cc1c2ccccc2cc2ccccc12)C(=O)O; Dip = N[C@H](C(=O)O)C(c1ccccc1)c1ccccc1; ξBip = NC(Cc1ccc(-c2ccccc2)cc1)C(=O)O; ξDip = NC(C(=O)O)C(c1ccccc1)c1ccccc1; ξ1Nal = NC(Cc1cccc2ccccc12)C(=O)O; ξ2Nal = NC(Cc1ccc2ccccc2c1)C(=O)O; ξOrn = NCCCC(N)C(=O)O; ξDab = NCCC(N)C(=O)O; ξDap = NCC(N)C(=O)O Where only a bound is given, the exact number is not on record here.

One series relates to A20. Nature of the series: Cytotoxicity against mouse A20 lymphoma cells assessed as inhibition of cell proliferation incubated for 4 hrs by MTT assay. In kind it is functional, cell-based. The settings on record: A20, 4 h. An outline of the steps:
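Murine A20 cells cultured in RPMI-1640 with 2 mM L-glutamine, 1.5 g/L sodium bicarbonate, 4.5 g/L glucose, 10 mM HEPES, 1.0 mM sodium pyruvate, 0.05 mM 2-mercaptoethanol and 10% FBS, without antibiotics, at 37 °C, 5% CO2. IC50 from three or more independent measurements, given as mean ± SD.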

Series [1] in a line: Cytotoxicity against mouse AT84 cells assessed as inhibition of cell proliferation incubated for 4 hrs by MTT assay. It counts as functional, cell-based. The settings on record: AT84, 4 h.
A short description of series [2]: Cytotoxicity against human MRC5 cells assessed as inhibition of cell proliferation incubated for 4 hrs by MTT assay. In kind it is toxicity, cell-based. An outline of the steps: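 MRC-5 human embryonic lung fibroblasts cultured in MEM with 2 mM L-glutamine and 10% FBS, without antibiotics, at 37 °C in humidified 5% CO2. Cultures were tested for mycoplasma. IC50 from three or more independent measurements, given as mean ± SD.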

Series [3] in a line: Stability in pooled and cryopreserved rat hepatocytes assessed as half life at 1 uM measured for 90 mins by LC-MS/MS analysis. In kind it is ADME, cell-based, Hepatocyte. The gist of the method:
(§1)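 Pooled cryopreserved rat or human hepatocytes, 0.5 million cells/mL, ~37 °C, peptide at 1 μM initial. Supernatants analysed by LC–MS/MS with peak height referenced to time zero. t1/2 = −0.693/slope of ln concentration vs time. Duplicate experiments. Testosterone, midazolam and 4-methylumbelliferone served as metabolic-competence controls.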

The nature of series [4]: Stability in pooled and cryopreserved rat hepatocytes assessed as intrinsic clearance measured per 10^6 cells at 1 uM measured for 90 mins by LC-MS/MS analysis. It counts as ADME, cell-based, Hepatocyte. The settings on record: read-out: CLH. The gist of the method: (§2)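 Pooled cryopreserved hepatocytes at 0.5 million cells/mL, incubated at about 37 °C with 1 μM initial peptide. Supernatant after centrifugation analysed by LC–MS/MS (MRM) using a D-Trp7,9,10-substance P internal standard. Peak height was referenced to time zero, and t1/2 = −0.693/slope of ln concentration vs time. Clint = 0.693/t1/2 × Vinc per million cells. Testosterone, midazolam and 4-methylumbelliferone were the positive controls. Duplicates; mean of two experiments.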

The nature of series [5]: Stability in pooled and cryopreserved human hepatocytes assessed as half life at 1 uM measured for 90 mins by LC-MS/MS analysis. In kind it is ADME, cell-based, Hepatocyte. The gist of the method: as §1
Series [6] in a line: Stability in pooled and cryopreserved human hepatocytes assessed as intrinsic clearance measured per 10^6 cells at 1 uM measured for 90 mins by LC-MS/MS analysis. In kind it is ADME, cell-based, Hepatocyte. The settings on record: read-out: CLH. An outline of the steps:
as §2

Consider `NCCCC[C@H](NC(=O)[C@H](Cc1c[nH]c2ccccc12)NC(=O)[C@H](Cc1c[nH]c2ccccc12)NC(=O)[C@H](CCCCN)NC(=O)[C@H](CCCCN)NC(=O)[C@H](Cc1c[nH]c2ccccc12)NC(=O)[C@H](Cc1c[nH]c2ccccc12)NC(=O)[C@H](CCCCN)NC(=O)[C@@H](N)CCCCN)C(N)=O` (H-KKWWKKWWK-NH2), for which the IC50 in the series with A20 turned out to be 37.3 µM; in series [1], 31 µM. In addition, the IC50 at 4 h in series [2] was above 357 µM.

With `NCCCC[C@H](NC(=O)[C@H](Cc1c[nH]c2ccccc12)NC(=O)C(NC(=O)[C@H](CCCCN)NC(=O)[C@H](CCCCN)NC(=O)[C@H](Cc1c[nH]c2ccccc12)NC(=O)[C@H](Cc1c[nH]c2ccccc12)NC(=O)[C@H](CCCCN)NC(=O)[C@@H](N)CCCCN)C(c1ccccc1)c1ccccc1)C(N)=O` (stereo not given in full) (H-KKWWKK[ξDip]WK-NH2), the IC50 with A20 worked out at 12.3 µM; in series [1], 25.3 µM. In series [2], the IC50 at 4 h is 102 µM.

Take `NCCCC[C@H](NC(=O)[C@H](Cc1c[nH]c2ccccc12)NC(=O)[C@H](Cc1c[nH]c2ccccc12)NC(=O)[C@H](CCCCN)NC(=O)[C@H](CCCCN)NC(=O)[C@@H](NC(=O)[C@H](Cc1c[nH]c2ccccc12)NC(=O)[C@H](CCCCN)NC(=O)[C@@H](N)CCCCN)C(c1ccccc1)c1ccccc1)C(N)=O` (H-KKW[Dip]KKWWK-NH2): the IC50 in the series with A20 was 134 µM; in series [1], 113 µM. Also, the IC50 at 4 h in series [2] is above 347 µM.

Regarding `NCCCC[C@H](NC(=O)[C@H](Cc1c[nH]c2ccccc12)NC(=O)[C@H](Cc1c[nH]c2ccccc12)NC(=O)[C@H](CCCCN)NC(=O)[C@H](CCCCN)NC(=O)C(Cc1cccc2ccccc12)NC(=O)[C@H](Cc1c[nH]c2ccccc12)NC(=O)[C@H](CCCCN)NC(=O)[C@@H](N)CCCCN)C(N)=O` (stereo not given in full) (H-KKW[ξ1Nal]KKWWK-NH2), the figures for the half-inhibitory concentration (IC50) (in the series on A20; in series [1]) were 24 µM and 26.3 µM, respectively. For the same compound, in series [2], the IC50 at 4 h was 238 µM.

`NCCCC[C@H](NC(=O)[C@H](Cc1c[nH]c2ccccc12)NC(=O)[C@H](Cc1c[nH]c2ccccc12)NC(=O)[C@H](CCCCN)NC(=O)[C@H](CCCCN)NC(=O)C(Cc1ccc2ccccc2c1)NC(=O)[C@H](Cc1c[nH]c2ccccc12)NC(=O)[C@H](CCCCN)NC(=O)[C@@H](N)CCCCN)C(N)=O` (stereo not given in full) (H-KKW[ξ2Nal]KKWWK-NH2): the IC50 was determined as 26 µM with A20 and 29.3 µM in series [1]. Also, the IC50 at 4 h in series [2] came to 257 µM.

With `NCCCC[C@H](NC(=O)[C@H](Cc1c[nH]c2ccccc12)NC(=O)[C@H](Cc1c[nH]c2ccccc12)NC(=O)[C@H](CCCCN)NC(=O)[C@H](CCCCN)NC(=O)C(Cc1c2ccccc2cc2ccccc12)NC(=O)[C@H](Cc1c[nH]c2ccccc12)NC(=O)[C@H](CCCCN)NC(=O)[C@@H](N)CCCCN)C(N)=O` (stereo not given in full) (H-KKW[ξAla(9-anthryl)]KKWWK-NH2), the IC50 in the series on A20 was found to be 9.3 µM; in series [1], 11 µM. Besides, the IC50 at 4 h in series [2] was found to be 40 µM.

Take `NCCCC[C@H](NC(=O)[C@H](Cc1c[nH]c2ccccc12)NC(=O)[C@H](Cc1c[nH]c2ccccc12)NC(=O)[C@H](CCCCN)NC(=O)[C@H](CCCCN)NC(=O)C(Cc1ccc(-c2ccccc2)cc1)NC(=O)[C@H](Cc1c[nH]c2ccccc12)NC(=O)[C@H](CCCCN)NC(=O)[C@@H](N)CCCCN)C(N)=O` (stereo not given in full) (H-KKW[ξBip]KKWWK-NH2): the IC50 came to 18.7 µM in the series with A20 and 27.3 µM in series [1]. The IC50 at 4 h in series [2] came out at 174 µM.

Consider `NCCCC[C@H](NC(=O)[C@H](Cc1c[nH]c2ccccc12)NC(=O)[C@H](Cc1c[nH]c2ccccc12)NC(=O)[C@H](CCCCN)NC(=O)[C@H](CCCCN)NC(=O)C(NC(=O)[C@H](Cc1c[nH]c2ccccc12)NC(=O)[C@H](CCCCN)NC(=O)[C@@H](N)CCCCN)C(c1ccccc1)c1ccccc1)C(N)=O` (stereo not given in full) (H-KKW[ξDip]KKWWK-NH2), for which the IC50 with A20 was 25.7 µM; in series [1] it was 24.7 µM. The IC50 at 4 h in series [2] is 287 µM.

Take `NCCCC[C@H](NC(=O)C(NC(=O)[C@H](Cc1c[nH]c2ccccc12)NC(=O)[C@H](CCCCN)NC(=O)[C@H](CCCCN)NC(=O)C(NC(=O)[C@H](Cc1c[nH]c2ccccc12)NC(=O)[C@H](CCCCN)NC(=O)[C@@H](N)CCCCN)C(c1ccccc1)c1ccccc1)C(c1ccccc1)c1ccccc1)C(N)=O` (stereo not given in full) (H-KKW[ξDip]KKW[ξDip]K-NH2): the results for the IC50 (in the series on A20; in series [1]) were 12 µM and 15 µM, respectively. In addition, the IC50 at 4 h in series [2] was 80 µM.

For the compound `NCCCC[C@H](NC(=O)[C@H](Cc1c[nH]c2ccccc12)NC(=O)[C@H](Cc1c[nH]c2ccccc12)NC(=O)[C@H](CCCCN)NC(=O)[C@H](CCCCN)NC(=O)[C@H](Cc1c[nH]c2ccccc12)NC(=O)C(NC(=O)[C@H](CCCCN)NC(=O)[C@@H](N)CCCCN)C(c1ccccc1)c1ccccc1)C(N)=O` (stereo not given in full) (H-KK[ξDip]WKKWWK-NH2), the IC50 with A20 was determined as 51.7 µM; in series [1] it was 36.7 µM. Also, in series [2], the IC50 at 4 h is 488 µM.

For `NCCCC[C@H](NC(=O)C(NC(=O)[C@H](Cc1c[nH]c2ccccc12)NC(=O)[C@H](CCCCN)NC(=O)[C@H](CCCCN)NC(=O)[C@H](Cc1c[nH]c2ccccc12)NC(=O)[C@H](Cc1c[nH]c2ccccc12)NC(=O)[C@@H](N)CCCCN)C(c1ccccc1)c1ccccc1)C(N)=O` (stereo not given in full) (H-KWWKKW[ξDip]K-NH2), in the series on A20, the concentration for half-maximal inhibition (IC50) was determined as 13.5 µM. In addition, the IC50 at 4 h in series [2] worked out at 43.9 µM.

In the case of `NCCCC[C@H](NC(=O)C(NC(=O)[C@H](Cc1c[nH]c2ccccc12)NC(=O)[C@H](CCCCN)NC(=O)[C@H](CCCCN)NC(=O)[C@@H](N)Cc1c[nH]c2ccccc12)C(c1ccccc1)c1ccccc1)C(N)=O` (stereo not given in full) (H-WKKW[ξDip]K-NH2), the IC50 with A20 was 247 µM. In series [2], the half-maximal inhibitory concentration (IC50) at 4 h was 460 µM.

Turning to `NCCCC[C@H](NC(=O)C(NC(=O)[C@H](Cc1c[nH]c2ccccc12)NC(=O)[C@H](CCCCN)NC(=O)[C@H](CCCCN)NC(=O)[C@H](Cc1c[nH]c2ccccc12)NC(=O)[C@@H](N)Cc1c[nH]c2ccccc12)C(c1ccccc1)c1ccccc1)C(N)=O` (stereo not given in full) (H-WWKKW[ξDip]K-NH2), the IC50 in the series with A20 turned out to be 20.3 µM. The IC50 at 4 h in series [2] is 53.2 µM.

`NCCC(N)C(=O)NC(CCN)C(=O)N[C@@H](Cc1c[nH]c2ccccc12)C(=O)NC(C(=O)NC(CCN)C(=O)NC(CCN)C(=O)N[C@@H](Cc1c[nH]c2ccccc12)C(=O)N[C@@H](Cc1c[nH]c2ccccc12)C(=O)NC(CCN)C(N)=O)C(c1ccccc1)c1ccccc1` (stereo not given in full) (H-[ξDab][ξDab]W[ξDip][ξDab][ξDab]WW[ξDab]-NH2): the IC50 worked out at 8.3 µM in the series on A20 and 14.3 µM in series [1]. The IC50 at 4 h in series [2] amounted to 97.7 µM.

On to `NCC(N)C(=O)NC(CN)C(=O)N[C@@H](Cc1c[nH]c2ccccc12)C(=O)NC(C(=O)NC(CN)C(=O)NC(CN)C(=O)N[C@@H](Cc1c[nH]c2ccccc12)C(=O)N[C@@H](Cc1c[nH]c2ccccc12)C(=O)NC(CN)C(N)=O)C(c1ccccc1)c1ccccc1` (stereo not given in full) (H-[ξDap][ξDap]W[ξDip][ξDap][ξDap]WW[ξDap]-NH2), for which the IC50 with A20 is 67.7 µM; in series [1], 154 µM. Further, the IC50 at 4 h in series [2] turned out to be 516 µM.

For the compound `NCCCC(N)C(=O)NC(CCCN)C(=O)N[C@@H](Cc1c[nH]c2ccccc12)C(=O)NC(C(=O)NC(CCCN)C(=O)NC(CCCN)C(=O)N[C@@H](Cc1c[nH]c2ccccc12)C(=O)N[C@@H](Cc1c[nH]c2ccccc12)C(=O)NC(CCCN)C(N)=O)C(c1ccccc1)c1ccccc1` (stereo not given in full) (H-[ξOrn][ξOrn]W[ξDip][ξOrn][ξOrn]WW[ξOrn]-NH2), the IC50 worked out at 21.7 µM with A20 and 23 µM in series [1]. Moreover, the IC50 at 4 h in series [2] stood at 323 µM.

Consider `Cc1cc(=O)oc2cc(O)ccc12` [HYMECROMONE], for which the results for the half-life at 1 µM in series [3] and in series [5] were 4 min and 11 min, respectively. The hepatocyte CLint at 1 µM was determined as 373 µL/min/1e6 cells in series [4] and 127 µL/min/1e6 cells in series [6].

Turning to `Cc1ncc2n1-c1ccc(Cl)cc1C(c1ccccc1F)=NC2` [MIDAZOLAM], the half-life at 1 µM in series [3] is 27 min; in series [5], above 200 min. Besides, the hepatocyte CLint at 1 µM was 51 µL/min/1e6 cells in series [4] and below 7 µL/min/1e6 cells in series [6].

For `C[C@]12CC[C@H]3[C@@H](CCC4=CC(=O)CC[C@@]43C)[C@@H]1CC[C@@H]2O` [TESTOSTERONE], the results for the hepatocyte CLint at 1 µM in series [4] and in series [6] were 811 µL/min/1e6 cells and 333 µL/min/1e6 cells, respectively.
